According to PubChem BioAssay AID588750 (Vanderbilt Specialized Chemistry Center, 2011):
Calls of active or inactive are those of the source.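 How the source made its calls: active means compounds with a dose-dependent response, reported with half-maximal potency and percent of the acetylcholine maximum; inactive means the rest.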

target: Muscarinic acetylcholine receptor M3 (Rattus norvegicus) (UniProt P08483); test: potentiation of ACh response at rat M3 – CHO cells, Fluo-4 calcium mobilization, selectivity assay for M4 PAM project, dose response (AID 588750); details: CHO rat M3, Fluo-4 calcium mobilization; series mostly up to 30 µM; percent of ACh max: at the top concentration
How it was run: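 system = CHO cells stably expressing cloned rat M3 muscarinic receptor | reagent = acetylcholine at EC20, followed by acetylcholine at EC80 | timing = compound pre-incubation 144 s before ACh EC20, read at 37 °C | signal = kinetic calcium fluorescence with Fluo-4 AM dye loaded at 2.3 µM | control set = maximal acetylcholine response at 1 mM for normalization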

Row | SMILES | percent of ACh max
1 | Cc1nc2sc(C(=O)NCc3ccc4c(c3)OCO4)c(N)c2c(C)c1Cl | 14.8 [at 36.8 µM] (inactive)
2 | Cc1nc2sc(C(=O)NCc3cccnc3)c(N)c2c(C)c1Cl | 13.5 [at 45.3 µM] (inactive)
3 | Cc1nc2sc(C(=O)NC3CC3)c(N)c2c(C)c1Cl | 19.5 (inactive)
4 | Cc1nc2sc(C(=O)NCc3ccccc3)c(N)c2c(C)c1Cl | 14.2 [at 37.4 µM] (inactive)
5 | Cc1nc2sc(C(=O)NCc3cccc(F)c3F)c(N)c2c(C)c1Cl | 15.9 (inactive)
6 | Cc1nc2sc(C(=O)NCCc3ccncc3)c(N)c2c(C)c1Cl | 19.2 (inactive)
7 | Cc1nc2sc(C(=O)NCc3ccncn3)c(N)c2c(C)c1Cl | 17.7 (inactive)
8 | Cc1nc2sc(C(=O)NCc3nccs3)c(N)c2c(C)c1Cl | 20.6 (inactive)
9 | Cc1nc2sc(C(=O)NCc3ccncc3)c(N)c2c(C)c1Cl | 16.7 [at 45.3 µM] (inactive)
